Reference: ChEMBL document CHEMBL4715736, “Identification of anticancer agents based on the thieno[2,3-b]pyridine and 1H-pyrazole molecular scaffolds” (2016)

Experiments:
Format in all cases: functional
HCT-15 = test: Growth inhibition of human HCT-15 cells assessed as cell growth at 100 uM incubated for 48 hrs by sulforhodamine B assay relative to control; conditions: read-out: Activity
SK-MEL-28 = test: Growth inhibition of human SK-MEL-28 cells assessed as cell growth at 1 uM incubated for 48 hrs by sulforhodamine B assay relative to control; conditions: read-out: Activity
UACC-257 = test: Growth inhibition of human UACC-257 cells assessed as cell growth at 0.01 uM incubated for 48 hrs by sulforhodamine B assay relative to control; conditions: read-out: Activity
LOX IMVI [1] = test: Growth inhibition of human LOX IMVI cells assessed as cell growth at 1 uM incubated for 48 hrs by sulforhodamine B assay relative to control; conditions: read-out: Activity
RXF 393 [2] = test: Growth inhibition of human RXF 393 cells assessed as cell growth at 0.01 uM incubated for 48 hrs by sulforhodamine B assay relative to control; conditions: read-out: Activity
MDA-MB-435 = test: Growth inhibition of human MDA-MB-435 cells assessed as cell growth at 0.01 uM incubated for 48 hrs by sulforhodamine B assay relative to control; conditions: read-out: Activity
MCF7 [3] = test: Growth inhibition of human MCF7 cells assessed as cell growth at 1 uM incubated for 48 hrs by sulforhodamine B assay relative to control; conditions: read-out: Activity
SW-620 = test: Growth inhibition of human SW-620 cells assessed as cell growth at 0.1 uM incubated for 48 hrs by sulforhodamine B assay relative to control; conditions: read-out: Activity
UO-31 [4] = test: Growth inhibition of human UO-31 cells assessed as cell growth at 0.01 uM incubated for 48 hrs by sulforhodamine B assay relative to control; conditions: read-out: Activity
CCRF-CEM [5] = test: Growth inhibition of human CCRF-CEM cells assessed as cell growth at 0.01 uM incubated for 48 hrs by sulforhodamine B assay relative to control; conditions: read-out: Activity
In short: (§1)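 NCI Developmental Therapeutics Program NCI60 panel. Compounds that were active in the 10 µM one-dose screen went on to dose–response testing. Growth at each concentration is expressed relative to untreated control (100%). GI50 (concentration giving 50% of maximal inhibition of proliferation) and TGI (concentration giving total growth inhibition) were derived from the curves.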

NCI-H522 = test: Growth inhibition of human NCI-H522 cells assessed as cell growth at 0.01 uM incubated for 48 hrs by sulforhodamine B assay relative to control; conditions: read-out: Activity
BT-549 = test: Growth inhibition of human BT-549 cells assessed as cell growth at 0.01 uM incubated for 48 hrs by sulforhodamine B assay relative to control; conditions: read-out: Activity
IGROV-1 [6] = test: Growth inhibition of human IGROV-1 cells assessed as cell growth at 0.01 uM incubated for 48 hrs by sulforhodamine B assay relative to control; conditions: read-out: Activity
T47D = test: Growth inhibition of human T47D cells assessed as cell growth at 0.1 uM incubated for 48 hrs by sulforhodamine B assay relative to control; conditions: read-out: Activity
UACC-62 = test: Growth inhibition of human UACC-62 cells assessed as cell growth at 0.01 uM incubated for 48 hrs by sulforhodamine B assay relative to control; conditions: read-out: Activity
MCF7 [7] = test: Growth inhibition of human MCF7 cells incubated for 48 hrs by sulforhodamine B assay; conditions: for CC50: read-out: LC50 (the source's name)
In short: (§2)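 NCI60 panel at the NCI Developmental Therapeutics Program. Only compounds active in the 10 µM screen went to dose-response testing. GI50, the concentration giving 50% of maximal inhibition of proliferation, and TGI, the concentration giving total growth inhibition, were derived from the dose-response curves.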

SNB-75 [8] = test: Growth inhibition of human SNB-75 cells assessed as cell growth at 100 uM incubated for 48 hrs by sulforhodamine B assay relative to control; conditions: read-out: Activity
IGROV-1 [9] = test: Growth inhibition of human IGROV-1 cells assessed as cell growth at 1 uM incubated for 48 hrs by sulforhodamine B assay relative to control; conditions: read-out: Activity
HT-29 = test: Growth inhibition of human HT-29 cells assessed as cell growth at 100 uM incubated for 48 hrs by sulforhodamine B assay relative to control; conditions: read-out: Activity
MOLT-4 = test: Growth inhibition of human MOLT-4 cells assessed as cell growth at 100 uM incubated for 48 hrs by sulforhodamine B assay relative to control; conditions: read-out: Activity
SNB-75 [10] = test: Growth inhibition of human SNB-75 cells assessed as cell growth at 0.1 uM incubated for 48 hrs by sulforhodamine B assay relative to control; conditions: read-out: Activity
NCI/ADR-RES = test: Growth inhibition of human NCI/ADR-RES cells incubated for 48 hrs by sulforhodamine B assay; conditions: for CC50: read-out: LC50 (the source's name); in short: as §2
RXF 393 [11] = test: Growth inhibition of human RXF 393 cells incubated for 48 hrs by sulforhodamine B assay; conditions: for CC50: read-out: LC50 (the source's name)
In short: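 NCI DTP 60-line human tumour panel. Dose-response curves were run only for ligands active in the initial 10 µM screen. GI50 (concentration giving 50% of maximal inhibition of proliferation) and TGI (concentration giving total growth inhibition) were derived from these curves.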

LOX IMVI [12] = test: Growth inhibition of human LOX IMVI cells assessed as cell growth at 0.01 uM incubated for 48 hrs by sulforhodamine B assay relative to control; conditions: read-out: Activity
TK-10 = test: Growth inhibition of human TK-10 cells assessed as cell growth at 0.1 uM incubated for 48 hrs by sulforhodamine B assay relative to control; conditions: read-out: Activity
UO-31 [13] = test: Growth inhibition of human UO-31 cells assessed as cell growth at 0.1 uM incubated for 48 hrs by sulforhodamine B assay relative to control; conditions: read-out: Activity
NCI-H460 = test: Growth inhibition of human NCI-H460 cells assessed as cell growth at 100 uM incubated for 48 hrs by sulforhodamine B assay relative to control; conditions: read-out: Activity
K562 = test: Growth inhibition of human K562 cells incubated for 48 hrs by sulforhodamine B assay; in short: as §2
Malme-3M = test: Growth inhibition of human Malme-3M cells incubated for 48 hrs by sulforhodamine B assay; in short: as §2
HOP-62 = test: Growth inhibition of human HOP-62 cells assessed as cell growth at 0.01 uM incubated for 48 hrs by sulforhodamine B assay relative to control; conditions: read-out: Activity
CCRF-CEM [14] = test: Growth inhibition of human CCRF-CEM cells assessed as cell growth at 0.1 uM incubated for 48 hrs by sulforhodamine B assay relative to control; conditions: read-out: Activity; in short: as §1
NCI-H226 = test: Growth inhibition of human NCI-H226 cells assessed as cell growth at 1 uM incubated for 48 hrs by sulforhodamine B assay relative to control; conditions: read-out: Activity
ACHN = test: Growth inhibition of human ACHN cells assessed as cell growth at 100 uM incubated for 48 hrs by sulforhodamine B assay relative to control; conditions: read-out: Activity
PC-3 = test: Growth inhibition of human PC-3 cells assessed as cell growth at 100 uM incubated for 48 hrs by sulforhodamine B assay relative to control; conditions: read-out: Activity
786-0 = test: Growth inhibition of human 786-0 cells assessed as cell growth at 100 uM incubated for 48 hrs by sulforhodamine B assay relative to control; conditions: read-out: Activity

Nc1c(C(=O)Nc2ccccc2)sc2nc3c(cc12)CN(Cc1ccccc1)CC3
growth at 100 µM (HCT-15): 25% | growth at 1 µM (SK-MEL-28): 94% | growth at 0.01 µM (UACC-257): 93% | growth at 1 µM (LOX IMVI [1]): 98% | growth at 0.01 µM (RXF 393 [2]): 96% | growth at 0.01 µM (MDA-MB-435): 93% | growth at 1 µM (MCF7 [3]): 82% | growth at 0.1 µM (SW-620): 97% | growth at 0.01 µM (UO-31 [4]): 80% | growth at 0.01 µM (CCRF-CEM [5]): 96% | growth at 0.01 µM (NCI-H522): 89% | growth at 0.01 µM (BT-549): 97% | growth at 0.01 µM (IGROV-1 [6]): 95% | growth at 0.1 µM (T47D): 79% | growth at 0.01 µM (UACC-62): 95% | GI50 (MCF7 [7]): 12.1 µM | TGI (MCF7 [7]): > 100 µM | CC50 (MCF7 [7]): > 100 µM | growth at 100 µM (SNB-75 [8]): -49% | growth at 1 µM (IGROV-1 [9]): 101% | growth at 100 µM (HT-29): 8% | growth at 100 µM (MOLT-4): 18% | growth at 0.1 µM (SNB-75 [10]): 83% | GI50 (NCI/ADR-RES): 16.3 µM | TGI (NCI/ADR-RES): > 100 µM | CC50 (NCI/ADR-RES): > 100 µM | GI50 (RXF 393 [11]): 3.15 µM | TGI (RXF 393 [11]): 54.2 µM | CC50 (RXF 393 [11]): > 100 µM | growth at 0.01 µM (LOX IMVI [12]): 94% | growth at 0.1 µM (TK-10): 96% | growth at 0.1 µM (UO-31 [13]): 83% | growth at 100 µM (NCI-H460): 8% | GI50 (K562): 9.1 µM | LC50 (concentration killing 50% of cells) (K562): > 100 µM | TGI (K562): > 100 µM | GI50 (Malme-3M): 3.8 µM | LC50 (Malme-3M): > 100 µM | TGI (Malme-3M): > 100 µM | growth at 0.01 µM (HOP-62): 89% | growth at 0.1 µM (CCRF-CEM [14]): 96% | growth at 1 µM (NCI-H226): 92% | growth at 100 µM (ACHN): 10% | growth at 100 µM (PC-3): 23% | growth at 100 µM (786-0): 22%

COc1cccc(NC(=O)c2sc3nc4c(cc3c2N)CN(Cc2ccccc2)CC4)c1
growth at 100 µM (HCT-15): 6% | growth at 1 µM (SK-MEL-28): 68% | growth at 0.01 µM (UACC-257): 94% | growth at 1 µM (LOX IMVI [1]): 86% | growth at 0.01 µM (RXF 393 [2]): 97% | growth at 0.01 µM (MDA-MB-435): 93% | growth at 1 µM (MCF7 [3]): 40% | growth at 0.1 µM (SW-620): 99% | growth at 0.01 µM (UO-31 [4]): 92% | growth at 0.01 µM (CCRF-CEM [5]): 99% | growth at 0.01 µM (NCI-H522): 95% | growth at 0.01 µM (BT-549): 88% | growth at 0.01 µM (IGROV-1 [6]): 101% | growth at 0.1 µM (T47D): 94% | growth at 0.01 µM (UACC-62): 94% | GI50 (MCF7 [7]): 0.62 µM | TGI (MCF7 [7]): > 100 µM | CC50 (MCF7 [7]): > 100 µM | growth at 100 µM (SNB-75 [8]): -61% | growth at 1 µM (IGROV-1 [9]): 90% | growth at 100 µM (HT-29): -72% | growth at 100 µM (MOLT-4): 13% | growth at 0.1 µM (SNB-75 [10]): 92% | GI50 (NCI/ADR-RES): 2.4 µM | TGI (NCI/ADR-RES): 33.3 µM | CC50 (NCI/ADR-RES): > 100 µM | GI50 (RXF 393 [11]): 2.71 µM | TGI (RXF 393 [11]): 12.9 µM | CC50 (RXF 393 [11]): > 100 µM | growth at 0.01 µM (LOX IMVI [12]): 97% | growth at 0.1 µM (TK-10): 104% | growth at 0.1 µM (UO-31 [13]): 92% | growth at 100 µM (NCI-H460): -25% | GI50 (K562): 0.53 µM | LC50 (concentration killing 50% of cells) (K562): > 100 µM | TGI (K562): > 100 µM | GI50 (Malme-3M): 1.43 µM | LC50 (Malme-3M): > 100 µM | TGI (Malme-3M): 16.6 µM | growth at 0.01 µM (HOP-62): 80% | growth at 0.1 µM (CCRF-CEM [14]): 98% | growth at 1 µM (NCI-H226): 81% | growth at 100 µM (ACHN): -3% | growth at 100 µM (PC-3): -2% | growth at 100 µM (786-0): -47%
